The target of series [1] is Matrix metalloproteinase-14 (Homo sapiens, UniProt P50281). The series can be described thus: Inhibition of recombinant human MMP-14 catalytic domain using Mca-Lys-Pro-Leu-Gly-Leu-Dap(Dnp)-Ala-Arg-NH2 as substrate incubated for 4 hrs measured every 15 secs for 20 mins by fluorimetric assay. The method in brief: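 MMP-14 catalytic domain was used at 1.0 nM final with no activation step. It was incubated with inhibitor for 4 h at 25 °C in Tris 50 mM pH 7.5 buffer with NaCl 150 mM, CaCl2 10 mM, 0.05% Brij-35 and 1% DMSO. Substrate was at 2 µM final, ex 325/em 400 nm, duplicate wells. IC50 was fitted by vi/vo = 1/(1+[I]/IC50).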

The target in series [2] is Matrix metalloproteinase-9 (Homo sapiens, UniProt P14780). Description: Inhibition of recombinant human MMP-9 using Mca-Lys-Pro-Leu-Gly-Leu-Dap(Dnp)-Ala-Arg-NH2 as substrate incubated for 4 hrs measured every 15 secs for 20 mins by fluorimetric assay. The gist of the method: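 Pro-MMP-9 was activated with 1 mM APMA for 1 h at 37 °C and used at 1.3 nM final. Inhibitor was incubated with enzyme for 4 h at 25 °C in Tris 50 mM pH 7.5, NaCl 150 mM, CaCl2 10 mM, 0.05% Brij-35, 1% DMSO. Substrate was at 2 µM final, ex 325/em 400 nm, in duplicate. IC50 was obtained from vi/vo = 1/(1+[I]/IC50).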
Chain of Matrix metalloproteinase-9 (P14780 whole entry): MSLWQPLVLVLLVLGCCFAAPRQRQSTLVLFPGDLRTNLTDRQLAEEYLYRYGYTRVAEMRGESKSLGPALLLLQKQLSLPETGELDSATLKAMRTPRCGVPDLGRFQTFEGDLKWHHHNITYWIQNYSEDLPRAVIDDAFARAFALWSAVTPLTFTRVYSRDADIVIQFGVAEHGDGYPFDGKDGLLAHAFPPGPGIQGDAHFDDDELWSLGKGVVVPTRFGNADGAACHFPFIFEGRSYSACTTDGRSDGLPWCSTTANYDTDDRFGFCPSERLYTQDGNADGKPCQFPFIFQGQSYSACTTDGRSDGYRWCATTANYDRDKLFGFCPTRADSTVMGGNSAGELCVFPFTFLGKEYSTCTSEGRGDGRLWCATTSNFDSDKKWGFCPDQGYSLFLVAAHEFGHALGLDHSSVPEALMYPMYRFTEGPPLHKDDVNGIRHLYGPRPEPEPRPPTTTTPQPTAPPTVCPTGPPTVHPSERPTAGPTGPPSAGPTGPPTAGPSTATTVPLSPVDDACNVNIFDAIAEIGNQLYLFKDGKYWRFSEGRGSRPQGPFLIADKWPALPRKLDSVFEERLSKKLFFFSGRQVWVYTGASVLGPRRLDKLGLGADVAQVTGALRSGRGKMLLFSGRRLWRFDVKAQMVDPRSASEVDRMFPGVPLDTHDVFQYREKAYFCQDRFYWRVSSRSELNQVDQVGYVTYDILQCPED

Series [3] deals with T1, Disintegrin and metalloproteinase domain-containing protein 17 (Homo sapiens, UniProt P78536). Description: Inhibition of recombinant human ADAM-17 using Mca-Lys-Pro-Leu-Gly-Leu-Dap(Dnp)-Ala-Arg-NH2 as substrate incubated for 30 mins measured every 15 secs for 20 mins by fluorimetric assay. The gist of the method:
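Enzyme at 5 nM final was preincubated with inhibitor for 30 min at 37 °C in Tris 25 mM pH 9, ZnCl2 25 µM, 0.005% Brij-35. Substrate was at 2 µM final. Fluorescence increase (ex 325/em 400 nm) gave initial rates, in duplicate. IC50 was derived from vi/vo = 1/(1+[I]/IC50).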

Series [4] concerns the target 72 kDa type IV collagenase (Homo sapiens, UniProt P08253). Description: Inhibition of recombinant human MMP-2 using Mca-Lys-Pro-Leu-Gly-Leu-Dap(Dnp)-Ala-Arg-NH2 as substrate incubated for 4 hrs measured every 15 secs for 20 mins by fluorimetric assay. The gist of the method: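 Pro-MMP-2 was activated with 2 mM APMA for 1 h at 37 °C and used at 0.56 nM final. It was preincubated with inhibitor for 4 h at 25 °C in Tris 50 mM pH 7.5 buffer containing NaCl, CaCl2, Brij-35 and 1% DMSO. Substrate was at 2 µM final, ex 325/em 400 nm, run in duplicate. IC50 was taken from initial-velocity ratios, vi/vo = 1/(1+[I]/IC50).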

In another series the target is T2, Interstitial collagenase (Homo sapiens, UniProt P03956).
T2 sequence (P03956 whole entry): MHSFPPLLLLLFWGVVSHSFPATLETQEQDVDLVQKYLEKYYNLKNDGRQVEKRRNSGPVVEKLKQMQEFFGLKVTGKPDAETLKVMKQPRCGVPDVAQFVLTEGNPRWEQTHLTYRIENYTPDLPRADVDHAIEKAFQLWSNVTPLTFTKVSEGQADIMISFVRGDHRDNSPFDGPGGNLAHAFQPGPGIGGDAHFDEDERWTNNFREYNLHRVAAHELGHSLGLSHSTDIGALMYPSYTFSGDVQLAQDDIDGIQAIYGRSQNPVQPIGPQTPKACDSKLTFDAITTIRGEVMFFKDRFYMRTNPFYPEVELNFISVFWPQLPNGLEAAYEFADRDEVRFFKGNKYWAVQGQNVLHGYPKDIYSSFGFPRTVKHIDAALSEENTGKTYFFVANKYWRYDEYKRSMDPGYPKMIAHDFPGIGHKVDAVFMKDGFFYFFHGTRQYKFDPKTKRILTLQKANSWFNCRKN
The series can be described thus: Inhibition of recombinant human MMP-1 using Mca-Lys-Pro-Leu-Gly-Leu-Dap(Dnp)-Ala-Arg-NH2 as substrate incubated for 4 hrs measured every 15 secs for 20 mins by fluorimetric assay. The method in brief:
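Pro-MMP-1 was activated with 2 mM APMA for 2 h at 37 °C. Enzyme (2.0 nM final) was incubated with inhibitor in Tris 50 mM pH 7.5, NaCl 150 mM, CaCl2 10 mM, 0.05% Brij-35, 1% DMSO for 4 h at 25 °C. Substrate was added at 2 µM final. Fluorescence (ex 325/em 400 nm) was read for initial rates, in duplicate. IC50 came from vi/vo = 1/(1+[I]/IC50).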

The target in series [5] is T1, Disintegrin and metalloproteinase domain-containing protein 17. The series can be described thus: Inhibition of ADAM-17 in human A2774 cells assessed as inhibition of EGF-induced sALCAM release incubated for 30 mins prior to EGF induction measured after 18 hrs by ELISA. In kind it is cell-based.
For another series, the system named is SK-OV-3. Description: Cytotoxicity against human SKOV3 cells transfected with luciferase gene assessed as cell viability at 0.01 to 10 uM after 24 to 72 hrs by MTT assay. Type of series: cell-based. Particulars: sk-ov-3, 10 µM. (Tetrazolium dyes change colour on reduction, which living cells bring about.)
Series [6] has as its target T1, Disintegrin and metalloproteinase domain-containing protein 17. Description: Inhibition of ADAM-17 in human A2774 cells assessed as inhibition of pervanadate-induced sALCAM release incubated for 30 mins prior to pervanadate induction measured after 90 mins by ELISA. Type of series: cell-based. (ELISA stands for enzyme-linked immunosorbent assay.)
Series [7] has the same target. The series can be described thus: Inhibition of ADAM-17 in human A2780 cells assessed as inhibition of EGF-induced sALCAM release incubated for 30 mins prior to EGF induction measured after 18 hrs by ELISA. Type of series: cell-based.
Series [8] has the same target. Description: Inhibition of ADAM-17 in human A2780 cells assessed as inhibition of pervanadate-induced sALCAM release incubated for 30 mins prior to pervanadate induction measured after 90 mins by ELISA. In kind it is cell-based.
Series [9] shares this target. The series can be described thus: Inhibition of ADAM-17 in human SKOV3 cells transfected with luciferase gene assessed as inhibition of EGF-induced sALCAM release incubated for 30 mins prior to EGF induction measured after 18 hrs by ELISA. Type of series: cell-based, SK-OV-3.
Series [10] has the same target. Description: Inhibition of ADAM-17 in human SKOV3 cells transfected with luciferase gene assessed as inhibition of pervanadate-induced sALCAM release incubated for 30 mins prior to pervanadate induction measured after 90 mins by ELISA. Type of series: cell-based, SK-OV-3.
The nature of series [11]: Cytotoxicity against human A2774 cells assessed as cell viability at 0.01 to 10 uM after 24 to 72 hrs by MTT assay. Type of series: cell-based. Particulars: a2774, 10 µM.
Another series has as its system A2780. The series can be described thus: Cytotoxicity against human A2780 cells assessed as cell viability at 0.01 to 10 uM after 24 to 72 hrs by MTT assay. Type of series: cell-based. Particulars: a2780, 10 µM.

Structures are written as SMILES.

Data on 18 compounds can be found in ChEMBL document CHEMBL2429772, “Selective arylsulfonamide inhibitors of ADAM-17: hit optimization and activity in ovarian cancer cell models” (J Med Chem, 2013).

T1 sequence (P78536 whole entry, the tested form may be a part): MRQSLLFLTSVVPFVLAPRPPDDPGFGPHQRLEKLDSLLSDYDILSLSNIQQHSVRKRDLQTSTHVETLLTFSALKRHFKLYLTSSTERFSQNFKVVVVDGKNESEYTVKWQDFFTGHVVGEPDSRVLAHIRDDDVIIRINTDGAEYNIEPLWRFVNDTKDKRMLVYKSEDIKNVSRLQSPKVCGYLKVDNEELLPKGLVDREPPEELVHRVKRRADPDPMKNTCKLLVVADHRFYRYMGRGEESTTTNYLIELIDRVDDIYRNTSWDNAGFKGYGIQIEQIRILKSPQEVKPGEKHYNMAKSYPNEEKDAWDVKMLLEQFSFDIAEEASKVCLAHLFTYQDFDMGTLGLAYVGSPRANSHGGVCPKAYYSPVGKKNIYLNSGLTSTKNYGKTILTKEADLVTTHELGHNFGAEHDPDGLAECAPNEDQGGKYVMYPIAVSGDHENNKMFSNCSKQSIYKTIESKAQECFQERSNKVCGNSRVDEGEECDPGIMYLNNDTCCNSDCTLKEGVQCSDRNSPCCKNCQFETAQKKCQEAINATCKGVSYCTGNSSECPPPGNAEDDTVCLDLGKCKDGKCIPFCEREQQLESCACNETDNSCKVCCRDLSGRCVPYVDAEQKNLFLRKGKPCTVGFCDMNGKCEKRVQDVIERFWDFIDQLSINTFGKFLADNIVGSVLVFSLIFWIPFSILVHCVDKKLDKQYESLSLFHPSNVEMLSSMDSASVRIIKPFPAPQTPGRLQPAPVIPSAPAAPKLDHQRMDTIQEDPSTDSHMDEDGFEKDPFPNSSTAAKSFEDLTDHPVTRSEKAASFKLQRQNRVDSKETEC
Chain of 72 kDa type IV collagenase (P08253 whole entry): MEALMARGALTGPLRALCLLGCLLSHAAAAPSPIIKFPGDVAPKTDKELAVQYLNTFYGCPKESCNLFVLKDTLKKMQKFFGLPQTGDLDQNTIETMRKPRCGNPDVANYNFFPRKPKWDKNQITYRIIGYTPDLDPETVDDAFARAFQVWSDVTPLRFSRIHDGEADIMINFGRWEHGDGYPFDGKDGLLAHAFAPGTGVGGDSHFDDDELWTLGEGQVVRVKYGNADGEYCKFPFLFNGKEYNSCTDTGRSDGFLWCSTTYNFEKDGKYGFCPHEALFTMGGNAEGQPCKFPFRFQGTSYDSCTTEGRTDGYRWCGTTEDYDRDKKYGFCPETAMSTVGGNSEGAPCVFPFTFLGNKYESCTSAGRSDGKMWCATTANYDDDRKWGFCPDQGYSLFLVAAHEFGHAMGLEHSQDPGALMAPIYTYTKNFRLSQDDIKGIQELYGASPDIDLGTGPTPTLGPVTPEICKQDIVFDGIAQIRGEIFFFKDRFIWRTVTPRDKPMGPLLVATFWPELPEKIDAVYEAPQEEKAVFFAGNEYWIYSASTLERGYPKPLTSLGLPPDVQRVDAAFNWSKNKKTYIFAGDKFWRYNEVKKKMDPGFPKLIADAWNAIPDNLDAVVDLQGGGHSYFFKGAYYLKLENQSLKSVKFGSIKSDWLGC

Consider `O=C(CNS(=O)(=O)c1ccc(OCc2ccc(F)cc2)cc1)NO`, for which the IC50 (commonly the concentration that gives 50% inhibition) in series [1] is 590 nM; in series [2], 42 nM; in series [3], 145 nM; in series [4], 3 nM; at Interstitial collagenase, 32000 nM.

As to `O=C(CNS(=O)(=O)c1ccc(OCc2cc(F)cc(F)c2)cc1)NO`, the IC50 in series [1] came to 890 nM; in series [2], 330 nM; in [3], 82 nM; in [4], 18 nM; on Interstitial collagenase, 181000 nM.

For the compound `O=C(CNS(=O)(=O)c1ccc(OCc2cccc3cccnc23)cc1)NO`, the 50% inhibitory concentration (IC50) in [1] was found to be 120000 nM; in series [2], 29000 nM; in series [3], 650 nM; in series [4], 670 nM; on Interstitial collagenase it was 620000 nM.

Consider `CC#CCOc1ccc(S(=O)(=O)NCC(=O)NO)cc1`, for which the concentration for half-maximal inhibition (IC50) was 2900 nM in [1]; 890 nM in series [2]; 17 nM in [3]; 110 nM in series [4]; 28000 nM on Interstitial collagenase.

Take `O=C(CNS(=O)(=O)c1ccc(OCc2ccc(-c3ccccc3)cc2)cc1)NO`: the IC50 in [1] is 72000 nM; in [2] it was 690 nM; in series [3], 640 nM; in [4], 48 nM; on Interstitial collagenase it was greater than 500000 nM.

Turning to `O=C(CNS(=O)(=O)c1ccc(OCc2cccc(Br)c2)cc1)NO`, the 50% inhibitory concentration (IC50) in [1] is 1600 nM; in series [2], 60 nM; in series [3], 104 nM; in [4] it was 15 nM; on Interstitial collagenase, greater than 500000 nM.

As for `O=C(CNS(=O)(=O)c1ccc(OCc2ccc(Br)cc2)cc1)NO`, the 50% inhibitory concentration (IC50) in series [1] was determined as 630 nM; in series [2], 1.4 nM; in series [3] it was 16 nM; in [4], 1.2 nM; at Interstitial collagenase, 120000 nM.

`O=C(CNS(=O)(=O)c1ccc(OCc2cccc(-c3ccccc3)c2)cc1)NO`: the concentration for half-maximal inhibition (IC50) was determined as 1700 nM in series [1]; 920 nM in series [2]; 76 nM in series [3]; 41 nM in [4]; 100000 nM on Interstitial collagenase.

In the case of `CN(CC(=O)NO)S(=O)(=O)c1ccc(OCc2cc(Br)cc(Br)c2)cc1`, the IC50 in series [1] is 123000 nM; in series [3], 160 nM; in series [4], 1870 nM; at Interstitial collagenase, greater than 200000 nM.

Turning to `NC(=O)NCCC[C@@H](NS(=O)(=O)c1ccc(OCc2cc(Br)cc(Br)c2)cc1)C(=O)NO`, the half-maximal inhibitory concentration (IC50) is 651 nM in series [5]; 45 nM in series [6]; 845 nM in series [7]; less than 10 nM in series [8]; 4270 nM in series [9]; 58 nM in series [10]. Besides, the IC50 on Interstitial collagenase is greater than 500000 nM. For the same compound, the Activity entry (in the series on SK-OV-3; in series [11]; in the series on A2780) was “Non-toxic” throughout.

On to `O=C(CNS(=O)(=O)c1ccc(OCc2cccc(OC(F)(F)F)c2)cc1)NO`, for which the 50% inhibitory concentration (IC50) in series [1] was 2900 nM; in series [2] it was 76 nM; in [3], 280 nM; in [4], 20 nM; at Interstitial collagenase, greater than 500000 nM.

Turning to `O=C(CNS(=O)(=O)c1ccc(OCc2cc(Br)cc(-c3cccnc3)c2)cc1)NO`, the IC50 in series [1] was 21400 nM; in series [3], 500 nM; in series [4], 1050 nM; on Interstitial collagenase, greater than 500000 nM.

For `O=C(CNS(=O)(=O)c1ccc(OCc2ccc(OC(F)(F)F)cc2)cc1)NO`, the IC50 worked out at 7200 nM in series [1]; 37 nM in series [2]; 200 nM in [3]; 7.5 nM in [4]; 74000 nM on Interstitial collagenase.

For the compound `O=C(O)CNS(=O)(=O)c1ccc(OCc2cc(Br)cc(Br)c2)cc1`, the IC50 in series [3] was greater than 50000 nM; in [4] it was 125000 nM.

Turning to `CC#CCOc1ccc(S(=O)(=O)N[C@H](CCNC(=O)OCc2ccccc2)C(=O)NO)cc1`, the Activity entry (in the series with SK-OV-3; in series [11]; with A2780) was “Non-toxic” in each case. Also, the IC50 is 26 nM in [6]; 1440 nM in series [7]; less than 10 nM in [8]; 966 nM in series [9]; 14 nM in series [10].

Consider `O=C(CNS(=O)(=O)c1ccc(OCc2ccccc2)cc1)NO`, for which the IC50 in series [2] stood at 96 nM; in series [3] it was 590 nM.

For the compound `O=C(CNS(=O)(=O)c1ccc(OCc2cccc(F)c2)cc1)NO`, the IC50 in series [1] stood at 940 nM; in series [2], 110 nM; in series [3] it was 71 nM; in [4] it was 7.8 nM; on Interstitial collagenase, 61000 nM.

As to `COc1ccc(-c2cc(Br)cc(COc3ccc(S(=O)(=O)NCC(=O)NO)cc3)c2)cc1`, the IC50 was 170000 nM in [1], 320 nM in [3], 3800 nM in series [4] and greater than 200000 nM at Interstitial collagenase.
